Data on 45 compounds can be found in ChEMBL document CHEMBL1132297, “Novel cryptophycin antitumor agents: synthesis and cytotoxicity of fragment "B" analogues” (J Med Chem, 1999).

In the assay the test system is CCRF-CEM. The assay is described as follows: In vitro cytotoxicity against human leukemia CCRF-CEM tumor cell lines. It is filed as functional, cell-based. The gist of the method: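 Log-phase cells seeded at 4.8×10^4 cells per well in RPMI-1640 with 10% dialyzed FBS and 25 mM HEPES. Compounds were dissolved in DMSO at 0.2 mg/mL, serially diluted 1:3 in DMSO, and added to duplicate wells; DMSO final 0.5%, with DMSO-only control wells. Exposure 72 h at 37 °C, 5% CO2. Suspension cells counted by Coulter counter; IC50 from dose–response curves.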
On to `CC(C)C[C@@H]1OC(=O)C(C)(C)CNC(=O)[C@H]2CCCN2C(=O)/C=C/C[C@@H]([C@H](C)/C=C/c2ccccc2)OC1=O`, for which the IC50 (in general, the midpoint of a concentration-inhibition curve) was > 1860 nM.
Under `CC(C)C[C@@H]1OC(=O)C(C)(C)CNC(=O)[C@@H](Cc2ccc3ccccc3c2)NC(=O)/C=C/C[C@@H]([C@H](C)/C=C/c2ccccc2)OC1=O` stands > 1570 nM; under `CC(C)C[C@@H]1OC(=O)C(C)(C)CNC(=O)[C@@H](c2ccc(O)cc2)NC(=O)/C=C/C[C@@H]([C@H](C)[C@H]2O[C@@H]2c2ccccc2)OC1=O`, 274 nM; under `CC(C)C[C@@H]1OC(=O)C(C)(C)CNC(=O)[C@@H](Cc2ccc3ccccc3c2)NC(=O)/C=C/C[C@@H]([C@H](C)[C@@H]2O[C@H]2c2ccccc2)OC1=O`, 866 nM.
Consider `CC(C)C[C@@H]1OC(=O)C(C)(C)CNC(=O)[C@@H](C(C)C)NC(=O)/C=C/C[C@@H]([C@H](C)[C@H]2O[C@@H]2c2ccccc2)OC1=O`, for which the IC50 is > 1800 nM.
The compound `CC(C)C[C@@H]1OC(=O)C(C)(C)CNC(=O)[C@@H](COCc2ccccc2)NC(=O)/C=C/C[C@@H]([C@H](C)[C@H]2O[C@@H]2c2ccccc2)OC1=O` returned a 50% inhibitory concentration (IC50) of 249 nM.
Consider `CC(C)C[C@@H]1OC(=O)C(C)(C)CNC(=O)[C@@H](Cc2ccc3ccccc3c2)NC(=O)/C=C/C[C@@H]([C@H](C)[C@H]2O[C@@H]2c2ccccc2)OC1=O`, for which the IC50 was 48 nM.
Turning to `CC(C)C[C@@H]1OC(=O)C(C)(C)CNC(=O)[C@@H](Cc2ccc(NC(=O)OCC3c4ccccc4-c4ccccc43)cc2)NC(=O)/C=C/C[C@@H]([C@H](C)/C=C/c2ccccc2)OC1=O`, the 50% inhibitory concentration (IC50) is > 1200 nM.
Under `CC(C)C[C@@H]1OC(=O)C(C)(C)CNC(=O)[C@@H](Cc2ccc(N(C)C)c(Cl)c2)NC(=O)/C=C/C[C@@H]([C@H](C)[C@H]2O[C@@H]2c2ccccc2)OC1=O` stands 0.054 nM.
With `CC(C)C[C@@H]1OC(=O)C(C)(C)CNC(=O)[C@@H](Cc2ccccc2)NC(=O)/C=C/C[C@@H]([C@H](C)/C=C/c2ccccc2)OC1=O`, the IC50 is 412 nM.
In the case of `CC(C)C[C@@H]1OC(=O)C(C)(C)CNC(=O)[C@@H](CCc2ccccc2)NC(=O)/C=C/C[C@@H]([C@H](C)/C=C/c2ccccc2)OC1=O`, the IC50 amounted to 1660 nM. Against the preceding compound, the IC50 is about 4-fold higher.
As to `CC(C)C[C@@H]1OC(=O)C(C)(C)CNC(=O)[C@@H](Cc2ccc(N)cc2)NC(=O)/C=C/C[C@@H]([C@H](C)/C=C/c2ccccc2)OC1=O`, the IC50 is 1540 nM. This IC50 and that of the compound before are within 1.5-fold of each other.
In the case of `CC(C)C[C@@H]1OC(=O)C(C)(C)CNC(=O)[C@@H](Cc2ccc(NC(=O)OCC3c4ccccc4-c4ccccc43)c(Cl)c2)NC(=O)/C=C/C[C@@H]([C@H](C)C2OC2c2ccccc2)OC1=O` (stereo not given in full), the IC50 turned out to be 15.3 nM.
The figure for `CC(C)C[C@@H]1OC(=O)C(C)(C)CNC(=O)[C@@H](Cc2cccc3ccccc23)NC(=O)/C=C/C[C@@H]([C@H](C)[C@@H]2O[C@H]2c2ccccc2)OC1=O` is 327 nM.
Compound `CC(C)C[C@@H]1OC(=O)C(C)(C)CNC(=O)[C@@H](Cc2ccc(N)c(Cl)c2)NC(=O)/C=C/C[C@@H]([C@H](C)/C=C/c2ccccc2)OC1=O` showed a half-inhibitory concentration (IC50) of 500 nM.
Under `CC(C)C[C@@H]1OC(=O)C(C)(C)CNC(=O)[C@@H](Cc2ccc(O)c(Cl)c2)NC(=O)/C=C/C[C@@H]([C@H](C)[C@@H]2O[C@H]2c2ccccc2)OC1=O` stands 31 nM.
Under `CC(C)C[C@@H]1OC(=O)C(C)(C)CNC(=O)[C@@H](CC2CCCCC2)NC(=O)/C=C/C[C@@H]([C@H](C)[C@H]2O[C@@H]2c2ccccc2)OC1=O` stands 8.8 nM; under `CC(C)C[C@@H]1OC(=O)C(C)(C)CNC(=O)CNC(=O)/C=C/C[C@@H]([C@H](C)/C=C/c2ccccc2)OC1=O`, > 2000 nM; under `CC(C)C[C@@H]1OC(=O)C(C)(C)CNC(=O)[C@@H](CC2CCCCC2)NC(=O)/C=C/C[C@@H]([C@H](C)/C=C/c2ccccc2)OC1=O`, > 1680 nM.
In turn, `CC(C)C[C@@H]1OC(=O)C(C)(C)CNC(=O)[C@@H](Cc2ccc(O)c(Cl)c2)NC(=O)/C=C/C[C@@H]([C@H](C)[C@H]2O[C@@H]2c2ccccc2)OC1=O` came in with an IC50 of 0.52 nM.
For `CC(C)C[C@@H]1OC(=O)C(C)(C)CNC(=O)[C@@H](Cc2cccnc2)NC(=O)/C=C/C[C@@H]([C@H](C)/C=C/c2ccccc2)OC1=O`, the IC50 was 997 nM.
With `CC(C)C[C@@H]1OC(=O)C(C)(C)CNC(=O)[C@@H](Cc2ccccc2)NC(=O)/C=C/C[C@@H]([C@H](C)[C@H]2O[C@@H]2c2ccccc2)OC1=O`, the IC50 was 0.183 nM.
In the case of `CC(C)C[C@@H]1OC(=O)C(C)(C)CNC(=O)[C@@H](Cc2ccc(NC(=O)OCC3c4ccccc4-c4ccccc43)c(Cl)c2)NC(=O)/C=C/C[C@@H]([C@H](C)/C=C/c2ccccc2)OC1=O`, the IC50 is > 1250 nM.
Under `CC(C)C[C@@H]1OC(=O)C(C)(C)CNC(=O)[C@@H](Cc2ccc(NC(=O)OCC3c4ccccc4-c4ccccc43)cc2)NC(=O)/C=C/C[C@@H]([C@H](C)C2OC2c2ccccc2)OC1=O` (stereo not given in full) stands 115 nM.
Under `CC(C)C[C@@H]1OC(=O)C(C)(C)CNC(=O)[C@@H](Cc2ccc(I)cc2)NC(=O)/C=C/C[C@@H]([C@H](C)/C=C/c2ccccc2)OC1=O` stands 607 nM; under `COc1ccc(C[C@H]2NC(=O)/C=C/C[C@@H]([C@H](C)/C=C/c3ccccc3)OC(=O)[C@H](CC(C)C)OC(=O)C(C)(C)CNC2=O)cc1Cl`, 13.8 nM.
In turn, `CC(C)C[C@@H]1OC(=O)C(C)(C)CNC(=O)[C@@H](Cc2ccc(O)c(Cl)c2)NC(=O)/C=C/C[C@@H]([C@H](C)/C=C/c2ccccc2)OC1=O` gave a half-inhibitory concentration (IC50) of 269 nM.
Take `CC(C)C[C@@H]1OC(=O)C(C)(C)CNC(=O)[C@@H](Cc2cccc3ccccc23)NC(=O)/C=C/C[C@@H]([C@H](C)/C=C/c2ccccc2)OC1=O`: the IC50 was > 1570 nM.
Under `CC(C)C[C@@H]1OC(=O)C(C)(C)CNC(=O)[C@@H](Cc2ccc(N)cc2)NC(=O)/C=C/C[C@@H]([C@H](C)[C@H]2O[C@@H]2c2ccccc2)OC1=O` stands 10.1 nM; under `CC(C)C[C@@H]1OC(=O)C(C)(C)CNC(=O)[C@@H](COCc2ccccc2)NC(=O)/C=C/C[C@@H]([C@H](C)[C@@H]2O[C@H]2c2ccccc2)OC1=O`, 975 nM.
For `CC(C)C[C@@H]1OC(=O)C(C)(C)CNC(=O)[C@@H](Cc2ccc(O)c(O)c2)NC(=O)/C=C/C[C@@H]([C@H](C)/C=C/c2ccccc2)OC1=O`, the IC50 is 1300 nM.
The compound `CC(C)C[C@@H]1OC(=O)C(C)(C)CNC(=O)[C@@H](Cc2ccc(O)cc2)NC(=O)/C=C/C[C@@H]([C@H](C)[C@H]2O[C@@H]2c2ccccc2)OC1=O` gave an IC50 of 4.11 nM.
Under `COc1ccc(C[C@H]2NC(=O)/C=C/C[C@@H]([C@H](C)C3O[C@@H]3c3ccccc3)OC(=O)[C@H](CC(C)C)OC(=O)C(C)(C)CNC2=O)cc1Cl` (stereo not given in full) stands 0.022 nM; under `CC(C)C[C@@H]1OC(=O)C(C)(C)CNC(=O)[C@H]2CCCN2C(=O)/C=C/C[C@@H]([C@H](C)[C@H]2O[C@@H]2c2ccccc2)OC1=O`, 1350 nM; under `CC(C)C[C@@H]1OC(=O)C(C)(C)CNC(=O)[C@@H](Cc2cccc3ccccc23)NC(=O)/C=C/C[C@@H]([C@H](C)[C@H]2O[C@@H]2c2ccccc2)OC1=O`, 35 nM.
Under `CC(C)C[C@@H]1OC(=O)C(C)(C)CNC(=O)[C@@H](CCc2ccccc2)NC(=O)/C=C/C[C@@H]([C@H](C)[C@H]2O[C@@H]2c2ccccc2)OC1=O` stands 598 nM.
Consider `CC(C)C[C@@H]1OC(=O)C(C)(C)CNC(=O)[C@@H]([C@H](C)O)NC(=O)/C=C/C[C@@H]([C@H](C)/C=C/c2ccccc2)OC1=O`, for which the concentration for half-maximal inhibition (IC50) was > 1840 nM.
The figure for `CC(C)C[C@@H]1OC(=O)C(C)(C)CNC(=O)[C@@H](C(C)C)NC(=O)/C=C/C[C@@H]([C@H](C)/C=C/c2ccccc2)OC1=O` is > 1850 nM; for `CC(C)C[C@@H]1OC(=O)C(C)(C)CNC(=O)[C@@H](Cc2ccc(O)cc2)NC(=O)/C=C/C[C@@H]([C@H](C)/C=C/c2ccccc2)OC1=O` it is 734 nM; for `CC(C)C[C@@H]1OC(=O)C(C)(C)CNC(=O)[C@@H](COCc2ccccc2)NC(=O)/C=C/C[C@@H]([C@H](C)/C=C/c2ccccc2)OC1=O` it is 856 nM.
Turning to `CC(C)C[C@@H]1OC(=O)C(C)(C)CNC(=O)[C@@H](Cc2ccc(N)c(Cl)c2)NC(=O)/C=C/C[C@@H]([C@H](C)[C@H]2O[C@@H]2c2ccccc2)OC1=O`, half-maximal inhibition (IC50) required 0.58 nM. This IC50 lies about 1500-fold lower than the previous one.
Under `CC(C)C[C@@H]1OC(=O)C(C)(C)CNC(=O)[C@@H](CCc2ccccc2)NC(=O)/C=C/C[C@@H]([C@H](C)[C@@H]2O[C@H]2c2ccccc2)OC1=O` stands > 1620 nM; under `CC(C)C[C@@H]1OC(=O)C(C)(C)CNC(=O)[C@@H]([C@H](C)O)NC(=O)/C=C/C[C@@H]([C@H](C)[C@H]2O[C@@H]2c2ccccc2)OC1=O`, 1060 nM; under `CC(C)C[C@@H]1OC(=O)C(C)(C)CNC(=O)CNC(=O)/C=C/C[C@@H]([C@H](C)[C@H]2O[C@@H]2c2ccccc2)OC1=O`, > 1940 nM.
In the case of `CC(C)C[C@@H]1OC(=O)C(C)(C)CNC(=O)[C@@H](c2ccc(O)cc2)NC(=O)/C=C/C[C@@H]([C@H](C)/C=C/c2ccccc2)OC1=O`, the IC50 was > 1690 nM.
